# Measurements published in ChEMBL document CHEMBL3259759, “Discovery of novel bacterial elongation condensing enzyme inhibitors by virtual screening” (Bioorg Med Chem Lett, 2014).
# Tests used:
# Escherichia coli = assay: Inhibition of Escherichia coli FabB at 200 uM by radiochemical assay
# In short: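 Radiochemical condensing-enzyme assay with FabB, run per an earlier method except that lauryl-ACP replaced myristoyl-ACP. The lauryl-ACP was made with Vibrio harveyi acyl-ACP synthetase. Compounds were tested at a single final concentration of 200 μM, and inhibition is given as percent.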
# [1] = Inhibition of Escherichia coli FabB by radiochemical assay
# In short: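 Radiochemical condensing-enzyme assay with E. coli FabB, run as described earlier except that myristoyl-ACP was replaced by lauryl-ACP. The lauryl-ACP was made with Vibrio harveyi acyl-ACP synthetase. Compounds were first screened at a single final concentration of 200 μM, and selected compounds then went to dose-response testing to derive IC50.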
# [2] = Inhibition of Staphylococcus aureus FabF by radiochemical assay
SMILES,inhibition (Escherichia coli),IC50 [1],IC50 [2]
O=c1oc2cc(Br)ccc2n1CN(CC1CCCC1)C1CC1,17.7%,–,–
CN(CCN1CCCC1)Cn1c(=O)oc2cc(Cl)ccc21,26.4%,–,–
CN(Cc1cccc(O)c1)Cn1c(=O)oc2ccc(Cl)cc21,41.4%,–,–
CN(Cc1ccsc1)Cn1c(=O)oc2ccccc21,30%,–,–
CC(CN(C)Cn1c(=O)oc2cc(Cl)ccc21)N1CCOCC1 (racemic),24.3%,–,–
O=c1oc2ccc(Cl)cc2n1CN1CCC1c1ccccc1 (racemic),31.9%,–,–
O=c1sc2ccc(Cl)cc2n1CN1CCCC1c1cccc(Br)c1 (racemic),36.1%,303 µM,–
O=c1oc2ccc(Cl)cc2n1CN1CCCCC1c1ccccc1 (racemic),30.4%,415 µM,–
O=c1oc2ccccc2n1CN1CCCC1,24%,–,–
O=c1oc2ccccc2n1CN(Cc1ccc(F)cc1)C1CC1,5%,–,–
O=c1oc2ccc(Cl)cc2n1CN(CC1CCOC1)C1CC1 (racemic),36.7%,350 µM,–
O=c1oc2cc(Cl)ccc2n1CN1CCCCC1c1ccccc1 (racemic),38%,–,–
CN(CC1CCCC1)Cn1c(=O)oc2ccc(Cl)cc21,17.7%,–,–
O=c1oc2ccc(Cl)cc2n1CN1CCCC2(CCOCC2)C1,37.7%,335 µM,–
O=c1oc2cc(Cl)ccc2n1CN(Cc1ccc(F)cc1)C1CC1,32.1%,–,–
O=c1oc2ccccc2n1CN(Cc1ccsc1)C1CC1,37.8%,–,–
CN(Cc1ccccc1)Cn1c(=O)oc2ccccc21,33.5%,235 µM,387 µM
COc1cccc(C2CCCN2Cn2c(=O)oc3ccc(Cl)cc32)c1 (racemic),37.1%,305 µM,–
COc1cccc(C2CCCN2Cn2c(=O)oc3cc(Cl)ccc32)c1 (racemic),36.4%,–,–
O=c1oc2cc(Br)ccc2n1CN1CCC2(CC1)OCCO2,32.7%,600 µM,–
O=c1oc2cc(Cl)ccc2n1CN(CC1CCOC1)C1CC1 (racemic),24.1%,800 µM,–
CN1CCC(CN(C)Cn2c(=O)oc3cc(Cl)ccc32)C1 (racemic),23.8%,–,–
Cc1ccc2oc(=O)n(CN(CC3CCOC3)C3CC3)c2c1 (racemic),40.1%,–,–
CN(CC1CCOCC1)Cn1c(=O)oc2cc(Cl)ccc21,31.7%,–,–
O=c1oc2cc(Cl)ccc2n1CN1CCCC2(CCOCC2)C1,38.8%,–,–
COc1cccc(CN(Cn2c(=O)oc3cc(Cl)ccc32)C2CC2)c1,28.3%,–,–
N#Cc1ccc2oc(=O)n(CN3CCCC3c3cccc(Br)c3)c2c1 (racemic),42.1%,253 µM,–
O=c1oc2cc(Cl)ccc2n1CN(Cc1cccnc1)C1CC1,23.6%,–,–
O=c1oc2cc(Cl)ccc2n1CN(Cc1ccccn1)C1CC1,30%,–,–
O=c1oc2ccc(Cl)cc2n1CN1CCCC1c1cccc(Br)c1 (racemic),55.4%,260 µM,–
